In the library only some 3.8% were active in any assay of this set; here they are far more common.
Measles CPE: protection of cells from measles virus; Measles virus-infected cells, CPE protection, absorbance; protection (pct of control), % at 4 µM; 140,000 tested, 1.5% active; AID 841; in the data active = protection mostly above about 24%, no sharp cut-off; inactive = mostly below about 26%
Yeast life ext: yeast lifespan extension; S. cerevisiae growth with nicotinamide, OD615; deaD strain in restrictive glucose medium; inhibition of the nicotinamide effect, % at 10 µM; 130,000 tested, 0.68% active; AID 775;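 active = inhibition above a set limit, placed 3 SD over the median of all compounds, cut at about 26% in these data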
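System: DeaD-strain S. cerevisiae / Buffer or medium: CSMM-D, restrictive glucose (dextrose) synthetic minimal medium / Probe or stimulus: nicotinamide, 1.5 mM, co-present with compound / Compound: one concentration, 10 µM, DMSO 0.25% / Incubation: 48 h compound exposure at 30 °C, humidified / Technique: optical density (absorbance) at 615 nm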
RAM inhibit: blocks the yeast RAM network; S. cerevisiae dse1pr::URA3 reporter, 5-FOA growth OD615, 2 d; analog-sensitive cbk1-as2 kinase mutant strain; 190,000 tested, 1.8% active; inhibition, % at 50 µM; AID 868;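 active = inhibition above a set limit, 3 SD over mean compound inhibition, cut at about 8.4% in these data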;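 note: inhibition rescues growth on 5-FOA so higher OD means more RAM inhibition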
BB579 growth dn: reduces growth of yeast BB579 in restrictive medium; S. cerevisiae BB579 growth, OD615, 48 h; inhibition, % at 10 µM; 140,000 tested, 0.51% active; AID 804;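 active = inhibition above a set limit, 3 SD over the mean compound inhibition, cut at about 44% in these data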
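Test system: Saccharomyces cerevisiae DeaD strain BB579, replicative lifespan model yeast | Buffer or medium: Restrictive CSMM-D medium | Doses: One dose, 10 µM compound with 0.25% DMSO | Incubation: 48 h exposure, 30 °C | Detection: Culture absorbance at 615 nm | Control set: Amphotericin B at 10 µg/mL as positive control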
Numbers stand for hits; i = inactive; nt = no result shown.

SMILES | Measles CPE | Yeast life ext | RAM inhibit | BB579 growth dn
COc1cccc(C(=O)OCC(=O)NCCc2ccccc2)c1OC | nt | nt | i | nt
CCN(CC)S(=O)(=O)c1cc(C(=O)Oc2cccc(-c3cnc4ccccc4n3)c2)ccc1Br | i | i | i | i
CC(C)(C)n1nnnc1C(c1cccc(C(F)(F)F)c1)N1CCC(O)CC1 (stereo not drawn) | nt | nt | i | nt
CCOC(=O)C1=C(C(F)(F)F)Nc2ncnn2C1c1cc(OC)ccc1OC (stereo not drawn) | i | i | i | i
CC(C)C(NC(=O)C12CC3CC(CC(C3)C1)C2)C(=O)N/N=C/C1=C(N2CCOCC2)C(=C\c2cccc([N+](=O)[O-])c2)/CC1 (stereo not drawn) | i | i | 9.6 | i
CCOC(=O)c1sc(NC(=O)c2cccnc2)c(C#N)c1C | i | 29 | i | i
O=C(NCc1nc2ccccc2[nH]1)c1cc2ccccc2oc1=O | 86 | i | i | i
N#Cc1ccc(OCC(=O)NCCc2ccccn2)cc1 | i | 46.1 | i | i
Cn1nc(C(F)(F)F)c(/C=N/OC(=O)c2ccccc2)c1Cl | i | i | i | i
CSc1ccc(/C=N/n2c(Cc3ccc(Br)cc3)n[nH]c2=S)cc1 | nt | nt | 10.0 | nt
Cc1noc(C)c1COC(=O)COc1ccc(C#N)cc1 | nt | nt | i | nt
CCCc1nc2ccccc2n1CCOc1ccccc1 | i | i | i | i
CCOC(=O)N1CCN(C(=O)CSCC(=O)Nc2nc(-c3ccc(-c4ccccc4)cc3)cs2)CC1 | 44 | i | i | i
O=S(=O)(/N=C(\Sc1ccc(Cl)cc1)c1ccccc1)c1ccccc1 | i | i | i | 88
CN(C)C(CNC(=O)c1ccc(S(=O)(=O)N(C)C)cc1)Cc1ccccc1 (stereo not drawn) | nt | nt | i | nt
CN1C(=O)/C(=N/OC(=O)c2ccccc2)c2ccccc21 | i | i | i | 100.3
O=C(c1ccc(Cn2c(=S)[nH]c3cc4c(cc3c2=O)OCO4)cc1)N1CCN(c2ncccn2)CC1 | nt | nt | i | nt
CN(Cc1c(O)ccc2c1oc(=O)c1ccccc12)C1CCCCC1 | i | 46.2 | i | i
Cc1ccc(OCC(=O)c2ccc(Cl)s2)c([N+](=O)[O-])n1 | nt | nt | i | nt
CCOC(=O)NC(=O)C(/C=N/c1sccc1C(=O)OC)=C(\C)O | nt | nt | i | nt
Cc1ccc(-c2nc(N)sc2CC(=O)OCC(=O)NC2CCCC(C)C2C)cc1 (stereo not drawn) | 26.4 | i | i | i
COc1cc(/C=N/NC(=O)c2ccncc2)ccc1OC(=O)c1ccc([N+](=O)[O-])cc1 | i | 44.0 | i | i
CC(O/N=C/c1ccc(OC(F)F)cc1)C(=O)Nc1cccc(S(=O)(=O)N2CCOCC2)c1 (stereo not drawn) | i | i | i | i
Cc1ccccc1NC(=O)CC(O)(C(F)(F)F)C(F)(F)F | i | 31.9 | i | i
Cc1ccc2nc(N(CCCN(C)C)C(=O)c3sc4ccccc4c3Cl)sc2c1 | i | i | i | i
SMILES | Measles CPE | Yeast life ext | RAM inhibit | BB579 growth dn
CCCc1nc2ccc(NC(=O)NCCC(=O)OCC)cc2c(=O)n1Cc1cccc(Cl)c1 | i | i | 10 | i
Fc1ccc2nc(Nc3nc4cc5c(cc4s3)OCO5)sc2c1 | i | i | 9.2 | i
COC(=O)CC/C(=N/Nc1ccc(Cl)c(Cl)c1)C(=O)OC | nt | nt | i | nt
CN(C)/C=C(\C=N\OCc1ccc(Cl)cc1Cl)C(=O)Nc1ccc(Cl)c(Cl)c1 | i | i | 11 | i
COCCCn1c(SCC(=O)c2ccccc2)nc2ccccc2c1=O | nt | nt | i | nt
COc1ccc(OC)c(-c2csc(N(Cc3ccco3)C(=O)c3cccs3)n2)c1 | i | i | 9.1 | i
O=C(COC(=O)/C=C/c1ccccc1Cl)NCCc1ccc(Cl)cc1Cl | i | i | 8.6 | i
C=CCn1c(-c2ccc([N+](=O)[O-])cc2)n[nH]c1=S | 37.7 | i | i | i
CCOc1ccc(NC(=S)Nc2ccccc2C2(C)CC2)cc1 | nt | nt | i | nt
O=C(Cn1nnc(-c2ccccc2F)n1)Nc1ccc(S(=O)(=O)NC2CCCC2)cc1 | 35.1 | i | i | i
COc1ccccc1OCCCCOc1ccccc1C(C)=O | i | i | i | i
CCn1c2ccc(C)cc2c2nc3cc(C(=O)O)ccc3nc21 | i | i | i | 96
CS(=O)(=O)c1ccc(C(=O)NCCN2C(=O)S/C(=C\c3cccnc3)C2=O)cc1[N+](=O)[O-] | nt | nt | i | nt
Cc1ccc(-n2nc(C)c3c2OC(N)=C(C#N)C3c2ccoc2)cc1 (stereo not drawn) | i | 30 | i | i
O=C(Nc1cc(Cl)ccc1N1CCCCC1)c1cccs1 | i | i | i | i
O=Cc1c(OCc2ccccc2)ccc2ccccc12 | nt | nt | i | nt
CCOc1ccc(-n2nc3c(Cl)nnc(C)c3c2C)cc1 | i | i | i | i
COc1ccc(/C=C/C(=O)NCCc2ccc(S(N)(=O)=O)cc2)cc1 | 56 | i | i | i
CCOC(=O)c1c(C)[nH]c(N=Nc2ccc(C)cc2C)c1C | i | i | i | i
CCCCOc1ccc(C(=O)N2CCCC2C(=O)O)cc1 (stereo not drawn) | 48 | i | i | i
COc1ccc(C(=O)/C=C/Nc2ccc(C)cn2)cc1OC | i | nt | i | 52
O=C(NC1CC1)c1ccc(-n2cccc2)cc1 | nt | nt | i | nt
CS(=O)(=O)N1CCN(C(=O)c2ccccc2F)CC1 | i | i | i | 49.7
Cc1ccc(-c2ccc(/C=N\NC(=O)c3cc4c(ccc5ccccc54)o3)o2)cc1[N+](=O)[O-] | 51 | i | i | i
C=CCOC(=O)/C(=C\C=C\c1ccccc1)NC(=O)c1ccccc1 | i | i | i | i
SMILES | Measles CPE | Yeast life ext | RAM inhibit | BB579 growth dn
CS/C(=N/S(=O)(=O)c1ccc(C)cc1)c1ccccc1 | 18 | i | i | i
Cc1ccc(-n2nnc(-c3cccnc3Cl)n2)cc1 | nt | nt | i | nt
CC(C)C(NC(N)=O)C(=O)NC1CCCCC1 (stereo not drawn) | nt | nt | i | nt
C=CCN(CC=C)c1cnn(-c2nc3ccccc3[nH]2)c(=O)c1Cl | i | i | i | i
CC(=NCCN1CCN(C(C)=C2C(=O)c3ccccc3C2=O)CC1)C1=C(O)CC(C)(C)CC1=O | i | 30.8 | i | i
COc1ccc(S(=O)(=O)NCc2cc(-c3ccccc3Cl)no2)cc1 | nt | nt | i | nt
CCOC(=O)COc1ccc(/C=C/[N+](=O)[O-])c(OCC(=O)OCC)c1 | i | i | i | i
COc1ccc(/C=N/OCC(=O)NC(c2ccccc2)c2ccccc2)cc1OC | i | i | i | i
CCn1c([N+](=O)[O-])nc2c1c(=O)[nH]c(=O)n2C | nt | nt | i | nt
O=C(Cc1cccs1)Nc1cc(SCCO)cc([N+](=O)[O-])c1 | 102 | i | i | i
O=Cc1cc2ccccc2nc1SCCCF | nt | nt | i | nt
COc1ccc(/C=C/C(=O)Nc2cc(C)nn2-c2nc3ccccc3n2Cc2cccc([N+](=O)[O-])c2)cc1 | i | i | 8.9 | i
CCCCCSc1nc2c(c(=O)[nH]c(=O)n2C)n1C(C)C | i | i | i | i
CSc1ccc(NC(=O)N2CC=C(n3c(=O)[nH]c4ccccc43)CC2)cc1 | i | i | i | i
O=C(CSc1nnc(Cc2ccccc2)o1)NCc1ccc2c(c1)OCO2 | nt | nt | i | nt
O=C(Nc1ccc(S(=O)(=O)N2CCCCC2c2cccnc2)cc1)c1c(F)cccc1F (stereo not drawn) | nt | nt | i | nt
CNc1ccc(/C=C/C(=O)c2ccc3c(c2)OCCO3)cc1[N+](=O)[O-] | i | i | 9.0 | i
CCc1c(C)sc(NC(=O)C2CC2c2ccccc2)c1C(N)=O (stereo not drawn) | 38.3 | i | i | i
